Source: ChEMBL document CHEMBL1146537, “Diterpenoids from Tetraclinis articulata that inhibit various human leukocyte functions” (J Nat Prod, 2003)

How the values were obtained:
[1] = test system: Neutrophil; assay: Inhibition of TPA-induced chemiluminescence response in human neutrophils at 10 uM after 7 mins; assay type: functional
In short: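 Neutrophils (2.5×10^6/mL) with luminol (40 μM), stimulated by TPA (1 μM); light output counted after 7 min, chosen as time of maximal production.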

[2] = test system: Neutrophil; assay: Inhibition of cytochalasin B and fMLP-stimulated human neutrophil degranulation assessed as inhibition of elastase release at 10 uM preincubated for 5 mins measured after 20 mins; assay type: functional
In short: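 Neutrophils (2.5×10^6/mL) preincubated 5 min with compound or vehicle, then cytochalasin B (10 μM) + fMLP (10 nM), 10 min, 37 °C. Supernatant after 1200g spin at 4 °C, 10 min, reacted with Boc-L-alanine p-nitrophenyl ester (200 μM) 20 min, 37 °C; p-nitrophenol read at 414 nm. Direct enzyme inhibition checked by 5 min compound preincubation with stimulated supernatant before substrate.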

[3] = Cytotoxicity against human neutrophils up to 10 uM by MTT assay; assay type: cell-based; settings: neutrophil
[4] = test system: Neutrophil; assay: Inhibition of cytochalasin B and fMLP-stimulated human neutrophil degranulation assessed as inhibition of myeloperoxidase release at 10 uM preincubated for 5 mins; assay type: functional
In short: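 Neutrophils (2.5×10^6 cells/mL) preincubated 5 min at 37 °C with compound in ethanol (ethanol alone for controls). Then stimulated 10 min at 37 °C with cytochalasin B (10 μM) plus fMLP (10 nM).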

Structure (SMILES)	inhibition at 10 µM [1]	inhibition at 10 µM [2]	Activity [3]	inhibition at 10 µM [4]
C=C[C@@]1(C)CC[C@H]2[C@](O)(CC[C@@H]3[C@]2(C)CCC[C@@]3(C)C=O)C1	30.5%	17.8%	Non-toxic	47.8%
C=C[C@@]1(C)CC[C@H]2[C@](O)(CC[C@H]3[C@](C)(COC(C)=O)CCC[C@@]32C)C1	6.5%	33.5%	Non-toxic	55.4%
C=C[C@@]1(C)CC[C@H]2[C@](O)(CC[C@H]3[C@](C)(CO)CCC[C@@]32C)C1	1.8%	24.1%	Non-toxic	46.7%
